Measurements reported in ChEMBL document CHEMBL1125330, “N-substituted pyrazino[2,3-c][1,2,6]thiadiazine 2,2-dioxides. A new class of diuretics” (J Med Chem, 1992).

What was measured:
Rattus norvegicus [1] = test: Volume of urine 1 hr after the compound was administered 100 mg/kg po in rat; format: ADME, organism-based; set-up: dose 100 mg/kg, route oral; conditions: in vivo
How it was run: (§1)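 Onset/duration protocol: male Sprague-Dawley rats (HC/CFY, 175-200 g), food and water withdrawn for 18 h before and during the test. Single gavage dose in 1% carboxymethyl cellulose/0.1% Tween 80 (0.5 mL/100 g bw), then distilled water load (2.5 mL/100 g bw po). Two rats per metabolic cage, six pairs per group. Urine collected at 0-1, 1-2, 2-3, 3-4 and 4-6 h; Na+ by flame photometry. Vehicle controls; nonpaired Student t-test.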

[2] = Acute toxicity in mice when given po; format: organism-based; conditions: mouse, in vivo, read-out: DL50 (the source's name)
How it was run: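 Male Swiss mice (SPF, HC/CFLP strain, 20–25 g), oral dosing; mortality followed over 15 days; LD50 derived by the Litchfield and Wilcoxon method.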

Rattus norvegicus [3] = species on record: Rattus norvegicus; test: Mean sodium excretion in rats (Control/Drug treatment value); value 0.35/2.88; format: ADME, organism-based; conditions: in vivo
Rattus norvegicus [4] = test: Mean potassium excretion in rats when compound administered at 40 mg/kg po and vehicle dosed at 148.52 umol/kg; format: ADME, organism-based; set-up: dose 40 mg/kg, route oral; conditions: in vivo
How it was run: (§2)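 Male Sprague-Dawley rats (HC/CFY, 175-200 g), no food or water for 18 h before and during the test. Single gavage dose (2.5-160 mg/kg; vehicle 1% carboxymethyl cellulose/0.1% Tween 80, 0.5 mL/100 g bw), then distilled water 2.5 mL/100 g bw po. Individual metabolic cages, 6 h urine. K+ by flame photometry, Cl- colorimetric, as mequiv/6 h/kg bw; unpaired Student t-test vs control.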

Rattus norvegicus [5] = test: Mean Chlorine excretion in rats when compound administered at 160 mg/kg po and vehicle dosed at 594.07 umol/kg; format: ADME, organism-based; set-up: dose 160 mg/kg, route oral; conditions: in vivo; how it was run: as §2
Rattus norvegicus [6] = test: Volume of urine 2 hr after the compound was administered 100 mg/kg po in rat; format: ADME, organism-based; set-up: dose 100 mg/kg, route oral; conditions: in vivo; how it was run: as §1
Rattus norvegicus [7] = test: Mean sodium excretion in rats when compound administered at 10 mg/kg po and vehicle dosed at 37.13 umol/kg; format: ADME, organism-based; set-up: dose 10 mg/kg, route oral; conditions: in vivo
How it was run: (§3)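 Male Sprague-Dawley rats (HC/CFY, 175-200 g) fasted and water-deprived 18 h before and during the test. Dosed by gavage at 2.5-160 mg/kg in 1% carboxymethyl cellulose/0.1% Tween 80, 0.5 mL/100 g bw. Immediately hydrated with water (2.5 mL/100 g bw, po). Urine collected 6 h in metabolic cages; Na+ and K+ by flame photometry; mean mequiv/6 h/kg bw; nonpaired Student t-test.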

Rattus norvegicus [8] = test: Dose required to produce an excretion of 2 mequiv of Na+/kg bw/6h vs control groups; format: functional
How it was run: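 Male Sprague-Dawley rats (HC/CFY, 175-200 g), fasted and water-deprived 18 h before and during the test. Compound dosed by gavage in 1% carboxymethyl cellulose/0.1% Tween 80, then water load 2.5 mL/100 g bw po. Urine collected 6 h in metabolic cages; Na+ by flame photometry. Effective doses vs vehicle controls derived by linear regression of dose-response data.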

Rattus norvegicus [9] = test: Mean urinary output in rats when compound administered at 10 mg/kg po and vehicle dosed at 37.13 umol/kg; format: ADME, organism-based, Urine; set-up: dose 10 mg/kg, route oral; conditions: in vivo
How it was run: (§4)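 Water-loaded male Sprague-Dawley rats (HC/CFY, 175-200 g) fasted and without water for 18 h. Oral gavage of 2.5-160 mg/kg in 1% CMC with 0.1% Tween 80, then distilled water 2.5 mL/100 g po. Urine collected 6 h in metabolic cages, mean output in mL/6 h/kg bw. Unpaired Student t-test against vehicle; dose-response by linear regression.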

Rattus norvegicus [10] = test: Mean sodium excretion in rats when compound administered at 80 mg/kg po and vehicle dosed at 297.03 umol/kg; format: ADME, organism-based; set-up: dose 80 mg/kg, route oral; conditions: in vivo; how it was run: as §3
Rattus norvegicus [11] = species on record: Rattus norvegicus; test: Mean urinary output in rats (Control/Drug treatment value); value 24.2/47.6; format: ADME, organism-based, Urine; conditions: in vivo
How it was run: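 Water-loaded male Sprague-Dawley rats (HC/CFY, 175-200 g), eight per group, deprived of food and water 18 h. Single oral gavage of 20-25 mg/kg (some 10 mg/kg) in 1% CMC/0.1% Tween 80, then distilled water 2.5 mL/100 g bw po. Cumulative urine over 6 h in metabolic cages; mean mL/6 h/kg bw vs vehicle group.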

Rattus norvegicus [12] = test: Mean Chlorine excretion in rats when compound administered at 5 mg/kg po and vehicle dosed at 18.56 umol/kg; format: ADME, organism-based; set-up: dose 5 mg/kg, route oral; conditions: in vivo; how it was run: as §2
Rattus norvegicus [13] = test: Mean urinary output in rats when compound administered at 40 mg/kg po and vehicle dosed at 148.52 umol/kg; format: ADME, organism-based, Urine; set-up: dose 40 mg/kg, route oral; conditions: in vivo; how it was run: as §4
Rattus norvegicus [14] = test: Mean potassium excretion in rats when compound administered at 160 mg/kg po and vehicle dosed at 594.07 umol/kg; format: ADME, organism-based; set-up: dose 160 mg/kg, route oral; conditions: in vivo; how it was run: as §2
Rattus norvegicus [15] = test: Mean potassium excretion in rats when compound administered at 0 mg/kg po and vehicle dosed at 0 umol/kg; format: ADME, organism-based; set-up: dose 0 mg/kg, route oral; conditions: in vivo; how it was run: as §2
Rattus norvegicus [16] = test: Mean Chlorine excretion in rats when compound administered at 80 mg/kg po and vehicle dosed at 297.03 umol/kg; format: ADME, organism-based; set-up: dose 80 mg/kg, route oral; conditions: in vivo; how it was run: as §2

CCc1nc2c(nc1C)C(N)=NS(=O)(=O)N2CC
Urine volume (Rattus norvegicus [1]): 1.84 mL
LD50 [2]: 1840 mg/kg
Na (Rattus norvegicus [3]): 8.2
K (Rattus norvegicus [4]): 1.25 m equiv 6hr-1 kg-1 (body weight)-1
Cl- (Rattus norvegicus [5]): 9.28 m equiv 6hr-1 kg-1 (body weight)-1
Urine volume (Rattus norvegicus [6]): 8.7 mL
Na (Rattus norvegicus [7]): 1.21 m equiv 6hr-1 kg-1 (body weight)-1
ED2 (Rattus norvegicus [8]): 14.62 mg/kg
V (Rattus norvegicus [9]): 32.6 ml 6hr-1 (kg of body weight)-1
Na (Rattus norvegicus [10]): 5.1 m equiv 6hr-1 kg-1 (body weight)-1
V (Rattus norvegicus [11]): 2
Cl- (Rattus norvegicus [12]): 1.83 m equiv 6hr-1 kg-1 (body weight)-1
V (Rattus norvegicus [13]): 59.12 ml 6hr-1 (kg of body weight)-1
K (Rattus norvegicus [14]): 2.35 m equiv 6hr-1 kg-1 (body weight)-1
K (Rattus norvegicus [15]): 0.49 m equiv 6hr-1 kg-1 (body weight)-1
Cl- (Rattus norvegicus [16]): 8.04 m equiv 6hr-1 kg-1 (body weight)-1
